Results: ChEMBL document CHEMBL4043082, “Clerodane Diterpenoid Glucosides from the Stems of Tinospora sinensis” (J Nat Prod, 2017)
pIC50: −log10 of the molar value.

What was measured:
HeLa = experiment: Cytotoxicity against human HeLa cells assessed as reduction in cell viability incubated for 48 hrs by MTT assay; type: functional, cell-based
In short: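 HeLa cells seeded at 8 × 10^3 per well, exposed in triplicate to 2.5, 5, 10, 20 and 50 μM of each compound at 37 °C for 48 h; doxorubicin as positive control. MTT (5 mg/mL) added for 4 h, formazan dissolved in DMSO, absorbance at 570 nm; IC50 by Logit method.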

N9 = experiment: Inhibition of LPS-induced nitric oxide production in mouse N9 cells by Griess reaction based assay; type: functional, cell-based
In short: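 N9 microglial cells activated with LPS; nitrite accumulation in culture supernatants measured by Griess reaction; microglial cell viability checked in parallel by MTT assay.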

| SMILES | pIC50 (HeLa) | pIC50 (N9) |
| --- | --- | --- |
| CC(=O)O[C@@H]1[C@@H]2[C@H](CC[C@@]3(O)C(=O)O[C@H](c4ccoc4)C[C@@]23C)[C@H](O[C@@H]2O[C@H](CO)[C@@H](O)[C@H](O)[C@H]2O)C[C@@H]1O | ≤ 5.00 | ≤ 4.00 |
| COc1cc(/C=C\C(=O)O[C@@H]2C[C@H](OC(C)=O)[C@H](O)[C@@H]3[C@@H]2CC[C@@]2(O)C(=O)O[C@H](c4ccoc4)C[C@@]32C)ccc1O[C@@H]1O[C@H](CO)[C@@H](O)[C@H](O)[C@H]1O | ≤ 5.00 | ≤ 4.00 |
| C[C@@]12C[C@@H](c3ccoc3)OC(=O)[C@]1(O)CC[C@]1(C)[C@H]2[C@H]2C=C[C@]1(O[C@@H]1O[C@H](CO)[C@@H](O)[C@H](O)[C@H]1O)C(=O)O2 | ≤ 5.00 | ≤ 4.00 |
| CC(=O)O[C@@H]1[C@@H]2[C@H](CC[C@@]3(O)C(=O)O[C@H](c4ccoc4)C[C@@]23C)[C@H](O[C@@H]2O[C@H](CO)[C@@H](O)[C@H](O)[C@H]2O)C[C@@H]1OC(C)=O | ≤ 5.00 | ≤ 4.00 |
| COc1cc(/C=C/C(=O)O[C@H]2C[C@H](O)[C@H](O)[C@@H]3[C@@H]2CC[C@@]2(O)C(=O)O[C@H](c4ccoc4)C[C@@]32C)ccc1O[C@@H]1O[C@H](CO)[C@@H](O)[C@H](O)[C@H]1O | ≤ 5.00 | ≤ 4.00 |
| C[C@@]12CC[C@@]3(O)C(=O)O[C@H](c4ccoc4)C[C@@]3(C)[C@@H]1[C@@H](O[C@@H]1O[C@H](CO)[C@@H](O)[C@H](O)[C@H]1O)C=CC2=O | ≤ 5.00 | ≤ 4.00 |
| COc1cc(/C=C/C(=O)O[C@@H]2C[C@H](OC(C)=O)[C@H](O)[C@@H]3[C@@H]2CC[C@@]2(O)C(=O)O[C@H](c4ccoc4)C[C@@]32C)ccc1O[C@@H]1O[C@H](CO)[C@@H](O)[C@H](O)[C@H]1O | ≤ 5.00 | ≤ 4.00 |
| COc1cc(/C=C/C(=O)O[C@H]2C[C@H](OC(C)=O)[C@H](O)[C@@H]3[C@@H]2CC[C@@]2(O)C(=O)O[C@H](c4ccoc4)C[C@@]32C)ccc1O[C@@H]1O[C@H](CO)[C@@H](O)[C@H](O)[C@H]1O | ≤ 5.00 | ≤ 4.00 |
| COc1cc(/C=C/C(=O)O[C@@H]2C[C@H](O)[C@H](O)[C@@H]3[C@@H]2CC[C@@]2(O)C(=O)O[C@H](c4ccoc4)C[C@@]32C)ccc1O[C@@H]1O[C@H](CO)[C@@H](O)[C@H](O)[C@H]1O | ≤ 5.00 | ≤ 4.00 |
| COc1cc(/C=C/C(=O)O[C@@H]2CC[C@H](O)[C@@H]3[C@@H]2CC[C@@]2(O)C(=O)O[C@H](c4ccoc4)C[C@@]32C)ccc1O[C@@H]1O[C@H](CO)[C@@H](O)[C@H](O)[C@H]1O | ≤ 5.00 | ≤ 4.00 |
| COc1cc(/C=C/C(=O)O[C@@H]2C[C@H](O)[C@H](OC(C)=O)[C@@H]3[C@@H]2CC[C@@]2(O)C(=O)O[C@H](c4ccoc4)C[C@@]32C)ccc1O[C@@H]1O[C@H](CO)[C@@H](O)[C@H](O)[C@H]1O | ≤ 5.00 | ≤ 4.00 |
| C[C@@]12C[C@@H](c3ccoc3)OC(=O)[C@]1(O)CC[C@H]1[C@H]2[C@@H](O)[C@@H](O)C[C@H]1O[C@@H]1O[C@H](CO)[C@@H](O)[C@H](O)[C@H]1O | 5.08 | ≤ 4.00 |
| CC(=O)O[C@H]1C[C@@H](O[C@@H]2O[C@H](CO)[C@@H](O)[C@H](O)[C@H]2O)[C@H]2CC[C@@]3(O)C(=O)O[C@H](c4ccoc4)C[C@@]3(C)[C@@H]2[C@H]1O | ≤ 5.00 | ≤ 4.00 |
| COc1cccc2c1C(=O)c1c(O)c3c(c(O)c1C2=O)C[C@@](O)(C(=O)CO)C[C@@H]3O[C@H]1C[C@H](N)[C@H](O)[C@H](C)O1 [DOXORUBICIN] | 6.49 |  |
